Usually IC50 stands for the concentration that inhibits the measured activity by half. Lower therefore signals higher potency. For orientation: CC50 means the concentration that lowers cell viability or growth by half. Lower therefore signals harm at low concentration.

The source of these data is ChEMBL document CHEMBL1131099, “Biologically active oligodeoxyribonucleotides. 5. 5'-End-substituted d(TGGGAG) possesses anti-human immunodeficiency virus type 1 activity by forming a G-quadruplex structure” (J Med Chem, 1998).

The test system of test [1] is MT4. Description: In vitro inhibitory activity for cytopathicities induced by HIV-1III B against MT-4 cells. The conditions noted are these: Homo sapiens. It counts as functional, cell-based. In a few lines: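 Exponentially growing MT-4 cells were pelleted (140g, 5 min), infected in a small volume of RPMI-1640 with 100 TCID50 HIV-1 IIIB for 1 h, washed, and plated at 2.5 × 10⁴ cells/well with serial oligonucleotide dilutions. Viability was read by MTT at day 6. IC50 was taken from dose-response curves, as the mean of duplicate or quadruplicate ± SD.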
(Protection from cytopathic effect is a common read-out in antiviral testing.)

For test [2], the system named is MT4. Kind of test: Cytotoxicity was measured against MT-4 cells using MTT assay. The format is functional. The conditions noted are these: Homo sapiens. For orientation: Formazan colour is commonly taken as a measure of viable cells.

`Cc1cn([C@H]2C[C@H](OP(=O)(O)OC[C@H]3O[C@@H](n4cnc5c(O)nc(N)nc54)C[C@@H]3O)[C@@H](COCc3ccc(OCc4ccccc4)c(OCc4ccccc4)c3)O2)c(=O)[nH]c1=O`: the IC50 with MT4 [1] is above 100 µM. This compound displayed a half-maximal cytotoxic concentration (CC50) with MT4 [2] above 100 µM.

`Cc1cn([C@H]2C[C@H](OP(=O)(O)OC[C@H]3O[C@@H](n4cnc5c(=O)[nH]c(N)nc54)C[C@@H]3OP(=O)(O)OC[C@H]3O[C@@H](n4cnc5c(=O)[nH]c(N)nc54)C[C@@H]3OP(=O)(O)OC[C@H]3O[C@@H](n4cnc5c(=O)[nH]c(N)nc54)C[C@@H]3OP(=O)(O)OC[C@H]3O[C@@H](n4cnc5c(=O)[nH]c(N)nc54)C[C@@H]3O)[C@@H](COCc3ccc(OCc4ccccc4)c(OCc4ccccc4)c3)O2)c(=O)[nH]c1=O` had an IC50 in the test on MT4 [1] of 0.66 µM. This compound displayed a 50% cytotoxic concentration (CC50) in the test on MT4 [2] above 40 µM.

`Cc1cn([C@H]2C[C@H](OP(=O)(O)OC[C@H]3O[C@@H](n4cnc5c(=O)[nH]c(N)nc54)C[C@@H]3OP(=O)(O)OC[C@H]3O[C@@H](n4cnc5c(=O)[nH]c(N)nc54)C[C@@H]3OP(=O)(O)OC[C@H]3O[C@@H](n4cnc5c(=O)[nH]c(N)nc54)C[C@@H]3OP(=O)(O)OC[C@H]3O[C@@H](n4cnc5c(N)ncnc54)C[C@@H]3OP(=O)(O)OC[C@H]3O[C@@H](n4cnc5c(=O)[nH]c(N)nc54)C[C@@H]3O)[C@@H](COCc3ccccc3)O2)c(=O)[nH]c1=O` displayed an IC50 in the test on MT4 [1] above 40 µM. In the test on MT4 [2], the CC50 was above 40 µM.

For the compound `Cc1cn([C@H]2C[C@H](OP(=O)(O)OC[C@H]3O[C@@H](n4cnc5c(O)nc(N)nc54)C[C@@H]3OP(=O)(O)OC[C@H]3O[C@@H](n4cnc5c(O)nc(N)nc54)C[C@@H]3OP(=O)(O)OC[C@H]3O[C@@H](n4cnc5c(O)nc(N)nc54)C[C@@H]3O)[C@@H](COCc3ccc(OCc4ccccc4)c(OCc4ccccc4)c3)O2)c(=O)[nH]c1=O`, the half-maximal inhibitory concentration (IC50) in the test on MT4 [1] came to 4.6 µM. In the test with MT4 [2], this compound displayed a CC50 above 40 µM.

Compound `Cc1cn([C@H]2C[C@H](OP(=O)(O)OC[C@H]3O[C@@H](n4cnc5c(=O)[nH]c(N)nc54)C[C@@H]3OP(=O)(O)OC[C@H]3O[C@@H](n4cc(C)c(=O)[nH]c4=O)C[C@@H]3OP(=O)(O)OC[C@H]3O[C@@H](n4cnc5c(=O)[nH]c(N)nc54)C[C@@H]3OP(=O)(O)OC[C@H]3O[C@@H](n4cnc5c(N)ncnc54)C[C@@H]3OP(=O)(O)OC[C@H]3O[C@@H](n4cnc5c(=O)[nH]c(N)nc54)C[C@@H]3O)[C@@H](COCc3ccc(OCc4ccccc4)c(OCc4ccccc4)c3)O2)c(=O)[nH]c1=O` came in with an IC50 in the test on MT4 [1] above 24 µM. The same compound came in with a CC50 with MT4 [2] above 24 µM.

With `Cc1cn([C@H]2C[C@H](OP(=O)(O)OC[C@H]3O[C@@H](n4cnc5c(=O)[nH]c(N)nc54)C[C@@H]3OP(=O)(O)OC[C@H]3O[C@@H](n4cnc5c(=O)[nH]c(N)nc54)C[C@@H]3OP(=O)(O)OC[C@H]3O[C@@H](n4cnc5c(=O)[nH]c(N)nc54)C[C@@H]3OP(=O)(O)OC[C@H]3O[C@@H](n4cnc5c(=O)[nH]c(N)nc54)C[C@@H]3OP(=O)(O)OC[C@H]3O[C@@H](n4cnc5c(=O)[nH]c(N)nc54)C[C@@H]3O)[C@@H](COCc3ccc(OCc4ccccc4)c(OCc4ccccc4)c3)O2)c(=O)[nH]c1=O`, in the test with MT4 [1], the concentration for half-maximal inhibition (IC50) came to 0.26 µM. The 50% cytotoxic concentration (CC50) with MT4 [2] is above 40 µM.

In the test with MT4 [1], `Cc1cn([C@H]2C[C@H](OP(=O)(O)OC[C@H]3O[C@@H](n4cc(C)c(=O)[nH]c4=O)C[C@@H]3OP(=O)(O)OC[C@H]3O[C@@H](n4cnc5c(O)nc(N)nc54)C[C@@H]3OP(=O)(O)OC[C@H]3O[C@@H](n4cnc5c(O)nc(N)nc54)C[C@@H]3O)[C@@H](COCc3ccc(OCc4ccccc4)c(OCc4ccccc4)c3)O2)c(=O)[nH]c1=O` had an IC50 above 50 µM. The compound further gave a CC50 in the test on MT4 [2] of 33 µM.

In the test on MT4 [1], `Cc1cn([C@H]2C[C@H](OP(=O)(O)OC[C@H]3O[C@@H](n4cnc5c(O)nc(N)nc54)C[C@@H]3OP(=O)(O)OC[C@H]3O[C@@H](n4cnc5c(O)nc(N)nc54)C[C@@H]3OP(=O)(O)OC[C@H]3O[C@@H](n4cnc5c(O)nc(N)nc54)C[C@@H]3OP(=O)(O)OC[C@H]3O[C@@H](n4cnc5c(N)ncnc54)C[C@@H]3O)[C@@H](COCc3ccc(OCc4ccccc4)c(OCc4ccccc4)c3)O2)c(=O)[nH]c1=O` yielded an IC50 of 1.9 µM. The compound also had a CC50 in the test with MT4 [2] above 40 µM.

Consider `Cc1cn([C@H]2C[C@H](OP(=O)(O)OC[C@H]3O[C@@H](n4cnc5c(=O)[nH]c(N)nc54)C[C@@H]3OP(=O)(O)OC[C@H]3O[C@@H](n4cnc5c(=O)[nH]c(N)nc54)C[C@@H]3OP(=O)(O)OC[C@H]3O[C@@H](n4cnc5c(=O)[nH]c(N)nc54)C[C@@H]3OP(=O)(O)OC[C@H]3O[C@@H](n4cnc5c(N)ncnc54)C[C@@H]3OP(=O)(O)OC[C@H]3O[C@@H](n4cnc5c(=O)[nH]c(N)nc54)C[C@@H]3O)[C@@H](COC(c3ccccc3)(c3ccccc3)c3ccccc3)O2)c(=O)[nH]c1=O`, for which the half-maximal inhibitory concentration (IC50) in the test on MT4 [1] came out at 0.8 µM. In the test with MT4 [2], this compound yielded a CC50 of 23 µM.

In the test with MT4 [1], `COc1ccc(C(OC[C@H]2O[C@@H](n3cc(C)c(=O)[nH]c3=O)C[C@@H]2OP(=O)(O)OC[C@H]2O[C@@H](n3cnc4c(=O)[nH]c(N)nc43)C[C@@H]2OP(=O)(O)OC[C@H]2O[C@@H](n3cnc4c(=O)[nH]c(N)nc43)C[C@@H]2OP(=O)(O)OC[C@H]2O[C@@H](n3cnc4c(=O)[nH]c(N)nc43)C[C@@H]2OP(=O)(O)OC[C@H]2O[C@@H](n3cnc4c(N)ncnc43)C[C@@H]2OP(=O)(O)OC[C@H]2O[C@@H](n3cnc4c(=O)[nH]c(N)nc43)C[C@@H]2O)(c2ccccc2)c2ccc(OC)cc2)cc1` displayed a concentration for half-maximal inhibition (IC50) of 1 µM. Also, the cytotoxic concentration (CC50) in the test on MT4 [2] is 38 µM.

Turning to `Cc1cn([C@H]2C[C@H](OP(=O)(O)OC[C@H]3O[C@@H](n4cnc5c(=O)[nH]c(N)nc54)C[C@@H]3OP(=O)(O)OC[C@H]3O[C@@H](n4cnc5c(=O)[nH]c(N)nc54)C[C@@H]3OP(=O)(O)OC[C@H]3O[C@@H](n4cnc5c(=O)[nH]c(N)nc54)C[C@@H]3OP(=O)(O)OC[C@H]3O[C@@H](n4cnc5c(N)ncnc54)C[C@@H]3OP(=O)(O)OC[C@H]3O[C@@H](n4cnc5c(=O)[nH]c(N)nc54)C[C@@H]3O[Si](c3ccccc3)(c3ccccc3)C(C)(C)C)[C@@H](CO)O2)c(=O)[nH]c1=O`, the half-inhibitory concentration (IC50) in the test with MT4 [1] is above 40 µM. The CC50 in the test on MT4 [2] is 7.7 µM.

In turn, `Cc1cn([C@H]2C[C@H](OP(=O)(O)OC[C@H]3O[C@@H](n4cnc5c(=O)[nH]c(N)nc54)C[C@@H]3OP(=O)(O)OC[C@H]3O[C@@H](n4cnc5c(=O)[nH]c(N)nc54)C[C@@H]3OP(=O)(O)OC[C@H]3O[C@@H](n4cnc5c(=O)[nH]c(N)nc54)C[C@@H]3OP(=O)(O)OC[C@H]3O[C@@H](n4cnc5c(N)ncnc54)C[C@@H]3OP(=O)(O)OC[C@H]3O[C@@H](n4cnc5c(=O)[nH]c(N)nc54)C[C@@H]3O)[C@@H](CO[Si](C)(C)C(C)(C)C)O2)c(=O)[nH]c1=O` displayed an IC50 in the test on MT4 [1] above 40 µM. The same compound yielded a CC50 in the test on MT4 [2] of 1.2 µM.

In the test with MT4 [1], `Cc1cn([C@H]2C[C@H](OP(=O)(O)OC[C@H]3O[C@@H](n4cnc5c(=O)[nH]c(N)nc54)C[C@@H]3OP(=O)(O)OC[C@H]3O[C@@H](n4cnc5c(=O)[nH]c(N)nc54)C[C@@H]3OP(=O)(O)OC[C@H]3O[C@@H](n4cnc5c(=O)[nH]c(N)nc54)C[C@@H]3OP(=O)(O)OC[C@H]3O[C@@H](n4cnc5c(N)ncnc54)C[C@@H]3OP(=O)(O)OC[C@H]3O[C@@H](n4cnc5c(=O)[nH]c(N)nc54)C[C@@H]3O)[C@@H](COCc3ccccc3-c3ccccc3)O2)c(=O)[nH]c1=O` had a half-maximal inhibitory concentration (IC50) of 1.2 µM. In addition, in the test on MT4 [2], the CC50 was above 40 µM.

`Cc1cn([C@H]2C[C@H](OP(=O)(O)OC[C@H]3O[C@@H](n4cnc5c(=O)[nH]c(N)nc54)C[C@@H]3OP(=O)(O)OC[C@H]3O[C@@H](n4cnc5c(=O)[nH]c(N)nc54)C[C@@H]3OP(=O)(O)OC[C@H]3O[C@@H](n4cnc5c(=O)[nH]c(N)nc54)C[C@@H]3OP(=O)(O)OC[C@H]3O[C@@H](n4cnc5c(N)ncnc54)C[C@@H]3OP(=O)(O)OC[C@H]3O[C@@H](n4cnc5c(=O)[nH]c(N)nc54)C[C@@H]3O)[C@@H](CO)O2)c(=O)[nH]c1=O` had an IC50 with MT4 [1] above 40 µM. Also, the cytotoxic concentration (CC50) in the test on MT4 [2] was above 40 µM.

For the compound `Cc1cn([C@H]2C[C@H](OP(=O)(O)OC[C@H]3O[C@@H](n4cc(C)c(=O)[nH]c4=O)C[C@@H]3OP(=O)(O)OC[C@H]3O[C@@H](n4cc(C)c(=O)[nH]c4=O)C[C@@H]3OP(=O)(O)OC[C@H]3O[C@@H](n4cc(C)c(=O)[nH]c4=O)C[C@@H]3OP(=O)(O)OC[C@H]3O[C@@H](n4cc(C)c(=O)[nH]c4=O)C[C@@H]3OP(=O)(O)OC[C@H]3O[C@@H](n4cc(C)c(=O)[nH]c4=O)C[C@@H]3O)[C@@H](COCc3ccc(OCc4ccccc4)c(OCc4ccccc4)c3)O2)c(=O)[nH]c1=O`, in the test with MT4 [1], the IC50 was above 24 µM. The compound further had a CC50 in the test on MT4 [2] above 24 µM.

Compound `Cc1cn([C@H]2C[C@H](OP(=O)(O)OC[C@H]3O[C@@H](n4cnc5c(=O)[nH]c(N)nc54)C[C@@H]3OP(=O)(O)OC[C@H]3O[C@@H](n4cnc5c(=O)[nH]c(N)nc54)C[C@@H]3OP(=O)(O)OC[C@H]3O[C@@H](n4cnc5c(=O)[nH]c(N)nc54)C[C@@H]3OP(=O)(O)OC[C@H]3O[C@@H](n4cnc5c(N)ncnc54)C[C@@H]3OP(=O)(O)OC[C@H]3O[C@@H](n4cnc5c(=O)[nH]c(N)nc54)C[C@@H]3O)[C@@H](COC(c3ccccc3)c3ccccc3)O2)c(=O)[nH]c1=O` displayed a half-maximal inhibitory concentration (IC50) in the test on MT4 [1] of 4.3 µM. In the test on MT4 [2], this compound came in with a CC50 above 40 µM.

Consider `Cc1cn([C@H]2C[C@H](OP(=O)(O)OC[C@H]3O[C@@H](n4cnc5c(=O)[nH]c(N)nc54)C[C@@H]3OP(=O)(O)OC[C@H]3O[C@@H](n4cnc5c(=O)[nH]c(N)nc54)C[C@@H]3OP(=O)(O)OC[C@H]3O[C@@H](n4cnc5c(=O)[nH]c(N)nc54)C[C@@H]3OP(=O)(O)OC[C@H]3O[C@@H](n4cnc5c(N)ncnc54)C[C@@H]3OP(=O)(O)OC[C@H]3O[C@@H](n4cnc5c(=O)[nH]c(N)nc54)C[C@@H]3O)[C@@H](COCc3ccc(OCc4ccccc4)c(OCc4ccccc4)c3)O2)c(=O)[nH]c1=O`, for which the half-maximal inhibitory concentration (IC50) in the test on MT4 [1] turned out to be 0.37 µM. In the test with MT4 [2], this compound returned a CC50 above 40 µM.
